# According to paper PMC10251802 (Journal of Enzyme Inhibition and Medicinal Chemistry, 2023):
# “And” between values parts separate entries of the source, which are not always exact repeats. Identical values can stand only once. Like-named read-outs stand apart in the source and are kept apart here.
# Experiments:
# MCF-7 = assay: MTT anti-proliferative assay, MCF-7; type: cell-based, human
# WI-38 = assay: Safety assay; conditions: for IC50: Homo sapiens, WI-38, read-out: Cell lines IC50 WI-38
# A549 = assay: MTT anti-proliferative assay, A549; type: cell-based, human
# A549 cells [1] = assay: Cell cycle analysis by flow cytometry; type: cell-based, human; conditions: A549, 17.79 µM, 72 h
# How it was run: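 A549 cells were exposed to the test compound at 17.79 μM for 72 h, with untreated A549 cells as comparator. Cell-cycle distribution was read by flow cytometry as the percentage of the population in Sub-G1, G1, S and G2/M phases.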
# EGFR^T790M = EGFR^T790M (Homo sapiens, UniProt P00533, T790M); assay: EGFR^T790M kinase inhibition; type: biochemical
# EGFR^WT = EGFR^WT (Homo sapiens, UniProt P00533); assay: EGFR^WT kinase inhibition; type: biochemical
# A549 cells [2] = assay: Apoptosis analysis, Annexin-V/propidium iodide staining; type: cell-based, human; conditions: A549, 17.79 µM, 72 h
# How it was run: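 Annexin-V-FITC/propidium iodide double staining of A549 cells exposed to the test compound (17.79 μM, 72 h), analysed by flow cytometry.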
# BAX and Bcl-2 genes = assay: BAX and Bcl-2 gene expression by quantitative RT-PCR; type: cell-based, human; conditions: A549, 17.79 µM, 72 h
# [3] = Homo sapiens, MCF7, read-out: Cell lines IC50 MCF-7
# [4] = Homo sapiens, A549, read-out: Cell lines IC50 A549
# EGFR^WT, sequence (P00533 25-1210): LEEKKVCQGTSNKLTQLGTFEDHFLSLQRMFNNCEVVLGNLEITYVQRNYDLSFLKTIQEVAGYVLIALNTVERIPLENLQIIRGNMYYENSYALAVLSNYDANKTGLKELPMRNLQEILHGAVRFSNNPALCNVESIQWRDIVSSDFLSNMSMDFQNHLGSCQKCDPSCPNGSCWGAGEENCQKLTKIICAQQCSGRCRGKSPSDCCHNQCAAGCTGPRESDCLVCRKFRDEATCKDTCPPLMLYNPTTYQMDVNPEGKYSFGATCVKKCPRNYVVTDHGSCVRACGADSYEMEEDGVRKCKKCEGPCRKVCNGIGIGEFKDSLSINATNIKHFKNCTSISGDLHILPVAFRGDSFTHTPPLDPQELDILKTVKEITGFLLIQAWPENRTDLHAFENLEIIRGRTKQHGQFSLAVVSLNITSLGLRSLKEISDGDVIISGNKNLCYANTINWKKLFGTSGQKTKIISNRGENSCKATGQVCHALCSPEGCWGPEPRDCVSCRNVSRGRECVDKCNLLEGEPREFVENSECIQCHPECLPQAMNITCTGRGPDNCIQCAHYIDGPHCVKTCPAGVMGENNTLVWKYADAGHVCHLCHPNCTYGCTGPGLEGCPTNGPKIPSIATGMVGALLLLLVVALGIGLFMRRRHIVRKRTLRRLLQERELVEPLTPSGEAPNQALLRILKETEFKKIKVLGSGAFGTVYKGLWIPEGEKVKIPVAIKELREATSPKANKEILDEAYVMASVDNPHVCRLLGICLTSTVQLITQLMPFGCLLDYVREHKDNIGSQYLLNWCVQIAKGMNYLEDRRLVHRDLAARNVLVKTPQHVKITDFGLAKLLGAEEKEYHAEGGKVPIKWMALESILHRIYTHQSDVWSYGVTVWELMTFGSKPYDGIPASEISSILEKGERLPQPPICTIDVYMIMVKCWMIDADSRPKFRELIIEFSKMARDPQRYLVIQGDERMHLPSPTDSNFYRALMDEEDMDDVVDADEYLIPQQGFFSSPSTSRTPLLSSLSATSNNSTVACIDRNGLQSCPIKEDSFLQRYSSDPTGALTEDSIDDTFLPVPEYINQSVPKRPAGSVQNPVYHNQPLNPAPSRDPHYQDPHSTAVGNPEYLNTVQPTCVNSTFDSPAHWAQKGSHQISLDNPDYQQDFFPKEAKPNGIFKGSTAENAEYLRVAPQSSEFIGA
# EGFR^T790M, sequence (P00533 25-1210 T790M): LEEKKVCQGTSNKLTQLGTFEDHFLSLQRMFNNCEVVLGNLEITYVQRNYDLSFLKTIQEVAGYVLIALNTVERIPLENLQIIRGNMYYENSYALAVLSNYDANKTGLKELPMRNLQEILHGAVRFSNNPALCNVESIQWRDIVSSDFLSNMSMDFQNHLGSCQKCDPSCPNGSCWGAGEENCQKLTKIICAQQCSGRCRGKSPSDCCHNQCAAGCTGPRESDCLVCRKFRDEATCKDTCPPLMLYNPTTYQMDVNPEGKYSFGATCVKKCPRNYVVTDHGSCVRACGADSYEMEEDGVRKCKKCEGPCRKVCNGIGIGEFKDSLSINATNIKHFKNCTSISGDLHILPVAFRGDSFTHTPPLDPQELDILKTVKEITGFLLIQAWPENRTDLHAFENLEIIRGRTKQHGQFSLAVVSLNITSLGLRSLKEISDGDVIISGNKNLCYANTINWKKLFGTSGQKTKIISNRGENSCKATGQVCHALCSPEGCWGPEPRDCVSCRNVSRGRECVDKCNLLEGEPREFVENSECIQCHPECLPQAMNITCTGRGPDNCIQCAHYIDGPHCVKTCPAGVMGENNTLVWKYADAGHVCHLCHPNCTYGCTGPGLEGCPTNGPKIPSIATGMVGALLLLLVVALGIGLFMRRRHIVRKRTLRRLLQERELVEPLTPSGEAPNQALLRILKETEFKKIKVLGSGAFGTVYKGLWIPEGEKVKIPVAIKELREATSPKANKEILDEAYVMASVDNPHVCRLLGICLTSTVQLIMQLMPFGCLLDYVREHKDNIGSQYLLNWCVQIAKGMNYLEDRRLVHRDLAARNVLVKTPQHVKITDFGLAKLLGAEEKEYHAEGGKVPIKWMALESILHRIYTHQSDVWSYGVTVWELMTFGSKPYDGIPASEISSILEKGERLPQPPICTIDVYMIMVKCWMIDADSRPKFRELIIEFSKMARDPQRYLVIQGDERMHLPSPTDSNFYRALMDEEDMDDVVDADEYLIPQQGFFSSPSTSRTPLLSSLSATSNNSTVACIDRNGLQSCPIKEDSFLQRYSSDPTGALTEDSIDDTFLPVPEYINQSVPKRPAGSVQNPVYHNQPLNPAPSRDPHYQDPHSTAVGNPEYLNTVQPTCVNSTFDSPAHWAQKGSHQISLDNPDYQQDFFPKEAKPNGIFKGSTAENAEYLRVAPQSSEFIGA
molecule,measurement,setting,value
"C#Cc1cccc(Nc2ncnc3cc(OCCOC)c(OCCOC)cc23)c1 [Erlotinib, reference compound]",IC50,MCF-7; [3],14.3 µM
same,IC50,WI-38,28.5 µM
same,IC50,A549; [4],4.18 µM
"CC1CCc2c(sc3ncnc(Nc4ccccc4F)c23)C1 (centres unmarked) [5b, N-(2-Fluorophenyl)-7-methyl-5,6,7,8-tetrahydrobenzo[4,5]thieno[2,3-d]pyrimidin-4-amine]",Cell cycle distribution % G2/M,A549 cells [1],38.61% and 38.61 ± 2.11 %
same,Cell cycle distribution %G1,A549 cells [1],23.19% and 23.19 ± 2.18 %
same,Cell cycle distribution %S,A549 cells [1],37.66% and 37.66 ± 4.19 %
same,Cell cycle distribution %Sub-G1,A549 cells [1],0.54% and 0.54 ± 0.09%
same,IC50,MCF-7; [3],22.7 µM
same,IC50,EGFR^T790M,204 nM
same,IC50,WI-38,70.1 µM
same,times safer against WI-38 than erlotinib,WI-38; ratio of WI-38 IC50 values vs erlotinib,2.5 fold
same,IC50,EGFR^WT,37.2 nM
same,IC50,A549; [4],17.8 µM
same,Apoptosis Early (right bottom),A549 cells [2],17.84% and 17.84 ± 3.68%
same,Apoptosis Late (right top),A549 cells [2],45.71% and 45.71 ± 5.77 %
same,Necrosis (left top),A549 cells [2],2.12 ± 0.11
same,Viable (left bottom),A549 cells [2],34.33 ± 2.20
same,BAX/Bcl-2 ratio,BAX and Bcl-2 genes; control set to 1,8.3 fold change and 8.35 ± 1.09 fold change
same,Gene expression BAX,BAX and Bcl-2 genes; control set to 1,3 fold change and 2.97 ± 0.14 fold change
same,Gene expression Bcl-2,BAX and Bcl-2 genes; control set to 1,0.37 ± 0.06 fold change
same,downregulation of the Bcl-2 gene,BAX and Bcl-2 genes; vs untreated cells,3 fold
"CC1CCc2c(sc3ncnc(Nc4ccc(S(N)(=O)=O)cc4)c23)C1 (centres unmarked) [5f, 4-((7-Methyl-5,6,7,8-tetrahydrobenzo[4,5]thieno[2,3-d]pyrimidin-4-yl)amino)benzene sulphonamide]",IC50,MCF-7; [3],21.4 µM
same,IC50,EGFR^WT,35.6 nM
same,IC50,A549; [4],17.5 µM
"CC1CCc2c(sc3ncnc(Nc4ccc(Cl)cc4)c23)C1 (centres unmarked) [5a, N-(4-Chlorophenyl)-7-methyl-5,6,7,8-tetrahydrobenzo[4,5]thieno[2,3-d]pyrimidin-4-amine]",IC50,MCF-7; [3],29.3 µM
same,IC50,A549; [4],20.6 µM
"CC1CCc2c(sc3ncnc(Nc4ccc(N)cc4)c23)C1 (centres unmarked) [5d, N^1-(7-Methyl-5,6,7,8-tetrahydro[1]benzothieno[2,3-d]pyrimidin-4-yl)benzene-1,4-diamine]",IC50,MCF-7; [3],35.5 µM
same,IC50,A549; [4],34.8 µM
"CC1CCc2c(sc3ncnc(Nc4ccccc4S(N)(=O)=O)c23)C1 (centres unmarked) [5e, 2-((7-Methyl-5,6,7,8-tetrahydrobenzo[4,5]thieno[2,3-d]pyrimidin-4-yl)amino)benzene sulphonamide]",IC50,MCF-7; [3],29.2 µM
same,IC50,A549; [4],19.9 µM
"N-((7-Methyl-5,6,7,8-tetrahydro[1]benzothieno[2,3-d]pyrimidin-4-yl)methyl) aniline [compound 6]",IC50,"MCF-7; read-out: Cell lines IC50 MCF-7, MTT, mean of three experiments",26.6 µM
same,IC50,"A549; read-out: Cell lines IC50 A549, MTT, mean of three experiments",21.2 µM
"CC1CCc2c(sc3ncnc(NNC(N)=S)c23)C1 (centres unmarked) [7a, 2–(7-Methyl-5,6,7,8-tetrahydro[1]benzothieno[2,3-d]pyrimidin-4-yl)hydrazine carbothioamide]",IC50,MCF-7; [3],35.7 µM
same,IC50,A549; [4],28.7 µM
"CC1CCc2c(sc3ncnc(NN)c23)C1 (centres unmarked) [7b, 4-Hydrazinyl-7-methyl-5,6,7,8-tetrahydro[1]benzothieno[2,3-d]pyrimidine]",IC50,MCF-7; [3],23.7 µM
same,IC50,A549; [4],18.4 µM
"COc1ccc(Nc2ncnc3sc4c(c23)CCC(C)C4)cc1 (centres unmarked) [5c, N-(4-Methoxyphenyl)-7-methyl-5,6,7,8-tetrahydrobenzo[4,5]thieno[2,3-d]pyrimidin-4-amine]",IC50,MCF-7; [3],30 µM
same,IC50,A549; [4],27.1 µM
